One test deals with Dipeptidyl peptidase 4 (Rattus norvegicus, UniProt P14740). The test is described as follows: Inhibition of DPP4 in rat plasma by fluorescence assay. It is filed as cell-free.
Test [1] has as its system Rattus norvegicus. The test is described as follows: Inhibition of DPP4 in Sprague-Dawley rat plasma at 3 mg/kg, po after 30 mins. It is filed as functional. The settings on record: 0.5 h.
The subject of test [2] is Rattus norvegicus. In words: Inhibition of DPP4 in Sprague-Dawley rat plasma at 3 mg/kg, po after 9 hrs. It is filed as functional.
The species named for test [3] is Rattus norvegicus. In words: Reduction in plasma glucose level in Sprague-Dawley rat by oral glucose tolerance test. It is filed as functional, organism-based. In short, it runs like this:
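Male SD rats (400–460 g) fasted at least 20 h, dosed orally with 0.1, 0.3 or 1 mg/kg in 0.5% methyl cellulose (vehicle control) at −30 min. Oral glucose 1 g/kg at 0 min. Tail-vein blood at −5, 5, 10, 15, 30, 60, 120 min; plasma glucose by glucose oxidase peroxidase dye method.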

The source made the active and inactive calls. No cut-off for these calls is given here.

Chain of Dipeptidyl peptidase 4 (P14740 whole entry): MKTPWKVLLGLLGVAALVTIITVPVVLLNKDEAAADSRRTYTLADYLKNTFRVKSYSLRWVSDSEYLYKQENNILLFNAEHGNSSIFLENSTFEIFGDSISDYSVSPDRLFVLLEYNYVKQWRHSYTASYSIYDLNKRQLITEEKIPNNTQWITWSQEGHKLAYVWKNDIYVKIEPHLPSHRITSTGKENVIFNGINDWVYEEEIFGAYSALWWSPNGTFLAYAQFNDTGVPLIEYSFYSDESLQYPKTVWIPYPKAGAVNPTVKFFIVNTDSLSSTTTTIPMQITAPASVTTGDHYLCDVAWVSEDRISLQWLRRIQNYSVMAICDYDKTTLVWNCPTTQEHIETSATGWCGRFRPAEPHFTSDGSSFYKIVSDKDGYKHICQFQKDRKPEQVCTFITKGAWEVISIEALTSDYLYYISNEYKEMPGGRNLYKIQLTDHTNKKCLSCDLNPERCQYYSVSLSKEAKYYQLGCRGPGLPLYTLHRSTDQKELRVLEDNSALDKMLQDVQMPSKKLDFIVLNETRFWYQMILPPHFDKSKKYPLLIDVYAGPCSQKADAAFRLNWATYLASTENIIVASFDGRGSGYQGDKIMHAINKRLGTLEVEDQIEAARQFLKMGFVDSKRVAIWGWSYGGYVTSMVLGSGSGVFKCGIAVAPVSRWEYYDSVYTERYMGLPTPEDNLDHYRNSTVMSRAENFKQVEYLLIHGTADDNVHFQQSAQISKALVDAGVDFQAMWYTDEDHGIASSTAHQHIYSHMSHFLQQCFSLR

As to `CCc1nsc(N2CCN(C(=O)[C@@H]3CN[C@H](C(=O)N4CCCC4)C3)CC2)n1`, at Dipeptidyl peptidase 4, 120 nM corresponded to half-maximal inhibition (IC50). The inhibition in vivo at 3 mg/kg in the test with Rattus norvegicus [1] amounted to 80%; in the test with Rattus norvegicus [2], 47%.

`Cc1nc(N2CCN(C(=O)[C@@H]3CN[C@H](C(=O)N4CCCC4)C3)CC2)sc1C` came in with an IC50 on Dipeptidyl peptidase 4 of 510 nM.

Consider `Cc1nc(N2CCN(C(=O)[C@@H]3CN[C@H](C(=O)N4CCCC4)C3)CC2)no1`, for which the IC50 at Dipeptidyl peptidase 4 was 960 nM.

Take `Cc1cc(N2CCN(C(=O)[C@@H]3CN[C@H](C(=O)N4CCCC4)C3)CC2)sn1`: on Dipeptidyl peptidase 4, it took 240 nM to reach half-maximal inhibition (IC50).

On Dipeptidyl peptidase 4, `O=C([C@@H]1CN[C@H](C(=O)N2CCCC2)C1)N1CCN(c2nc(-c3ccccc3)ns2)CC1` displayed an IC50 of 150 nM. Further, the results for the inhibition in vivo at 3 mg/kg with Rattus norvegicus [1] and in the test with Rattus norvegicus [2] were 64% and 11%, respectively.

The compound `Cc1nsc(N2CCN(C(=O)[C@H]3C[C@@H](C(=O)N4CCCC4)N[C@H]3C)CC2)n1` yielded an IC50 against Dipeptidyl peptidase 4 of 69 nM. Also, the inhibition in vivo at 3 mg/kg with Rattus norvegicus [1] was 89%; in the test on Rattus norvegicus [2], 74%.

`Cc1nsc(N2CCN(C(=O)[C@@H]3CN[C@H](C(=O)N4CCSC4)C3)CC2)n1` had an IC50 against Dipeptidyl peptidase 4 of 76 nM. The inhibition in vivo at 3 mg/kg was determined as 91% in the test with Rattus norvegicus [1] and 75% with Rattus norvegicus [2].

On Dipeptidyl peptidase 4, `Cc1nsc(C2CCN(C(=O)[C@@H]3CN[C@H](C(=O)N4CCCC4)C3)CC2)n1` gave an IC50 of 450 nM.

Consider `CCCc1nsc(N2CCN(C(=O)[C@@H]3CN[C@H](C(=O)N4CCCC4)C3)CC2)n1`, for which it took 110 nM to reach half-maximal inhibition on Dipeptidyl peptidase 4 (IC50). Besides, the inhibition in vivo at 3 mg/kg in the test with Rattus norvegicus [1] came out at 81%; in the test on Rattus norvegicus [2] it was 48%.

Compound `Cc1nsc(N2CCN(C(=O)[C@@H]3CN[C@H](C(=O)N4CCCC4)C3)CC2)n1` showed an IC50 on Dipeptidyl peptidase 4 of 58 nM. For the same compound, the inhibition in vivo at 3 mg/kg in the test with Rattus norvegicus [1] was 84%; in the test with Rattus norvegicus [2], 53%.

As to `CC(C)c1nsc(N2CCN(C(=O)[C@@H]3CN[C@H](C(=O)N4CCCC4)C3)CC2)n1`, the IC50 on Dipeptidyl peptidase 4 was 190 nM. The values for the inhibition in vivo at 3 mg/kg in the test on Rattus norvegicus [1] and with Rattus norvegicus [2] were 85% and 43%, respectively.

On to `COCc1nsc(N2CCN(C(=O)[C@@H]3CN[C@H](C(=O)N4CCCC4)C3)CC2)n1`, for which half-maximal inhibition against Dipeptidyl peptidase 4 (IC50) was put at 49 nM. Also, the inhibition in vivo at 3 mg/kg was found to be 52% in the test on Rattus norvegicus [1] and 41% in the test with Rattus norvegicus [2].

Turning to `O=C([C@@H]1CN[C@H](C(=O)N2CCCC2)C1)N1CCN(c2nc(C(F)(F)F)ns2)CC1`, the IC50 on Dipeptidyl peptidase 4 amounted to 140 nM. Besides, the inhibition in vivo at 3 mg/kg in the test on Rattus norvegicus [1] amounted to 91%; in the test with Rattus norvegicus [2], 54%.

In turn, `O=C([C@@H]1CN[C@H](C(=O)N2CCCC2)C1)N1CCN(c2ncns2)CC1` displayed an IC50 at Dipeptidyl peptidase 4 of 45 nM. For the same compound, the inhibition in vivo at 3 mg/kg was 85% with Rattus norvegicus [1] and 56% with Rattus norvegicus [2].

For the compound `Cc1cnc(N2CCN(C(=O)[C@@H]3CN[C@H](C(=O)N4CCCC4)C3)CC2)s1`, the IC50 at Dipeptidyl peptidase 4 turned out to be 320 nM. This counts as sub-micromolar.

The compound `Cc1nsc(N2CCCN(C(=O)[C@@H]3CN[C@H](C(=O)N4CCCC4)C3)CC2)n1` had an IC50 at Dipeptidyl peptidase 4 of 760 nM.

`Cc1ncc(N2CCN(C(=O)[C@@H]3CN[C@H](C(=O)N4CCCC4)C3)CC2)s1` gave an IC50 against Dipeptidyl peptidase 4 of 340 nM.

The compound `Cc1nsc(N2CCN(C(=O)[C@H]3C[C@@H](C(=O)N4CCSC4)N[C@H]3C)CC2)n1` gave an IC50 at Dipeptidyl peptidase 4 of 60 nM. In addition, the inhibition in vivo at 3 mg/kg with Rattus norvegicus [1] was determined as 95%; with Rattus norvegicus [2] it was 72%. In addition, the outcome in the test listed under Rattus norvegicus [3] was Active.

Values taken from ChEMBL document CHEMBL1143182, “Design and synthesis of DPP-IV inhibitors lacking the electrophilic nitrile group” (Bioorg Med Chem, 2008).
